Holding throughout (format): cell-based
Assay [1] has as its target 4-trimethylaminobutyraldehyde dehydrogenase (Homo sapiens) (UniProt P49189). The assay is described as follows: Inhibition of ALDH9A1 in human HEK293 cells at 250 nM in presence of ABP MT16-205 by Competitive pulldown based immunoblotting analysis. Summed up:
(§1)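 Lysates AzTB-clicked, streptavidin bead pulldown (2 h RT), boiled elution, SDS-PAGE. Target detected by immunoblot: 3% BSA/TBS-T block, primary antibody 1.5 h RT or overnight at 4 °C, HRP secondary, chemiluminescence.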
(Immunoblotting shows a protein as a band on a membrane.)

Assay [2] has the same target. The assay is described as follows: Inhibition of ALDH9A1 in human HEK293 cells at 130 to 2000 nM in presence of ABP MT16-205 by Competitive pulldown based immunoblotting analysis. The note with it: dose 130-2000 nM, DDE = dose-dependent effect. The essentials:
as §1

The target of assay [3] is T1, Ubiquitin carboxyl-terminal hydrolase isozyme L5 (Homo sapiens) (UniProt Q9Y5K5).
T1 sequence (whole entry): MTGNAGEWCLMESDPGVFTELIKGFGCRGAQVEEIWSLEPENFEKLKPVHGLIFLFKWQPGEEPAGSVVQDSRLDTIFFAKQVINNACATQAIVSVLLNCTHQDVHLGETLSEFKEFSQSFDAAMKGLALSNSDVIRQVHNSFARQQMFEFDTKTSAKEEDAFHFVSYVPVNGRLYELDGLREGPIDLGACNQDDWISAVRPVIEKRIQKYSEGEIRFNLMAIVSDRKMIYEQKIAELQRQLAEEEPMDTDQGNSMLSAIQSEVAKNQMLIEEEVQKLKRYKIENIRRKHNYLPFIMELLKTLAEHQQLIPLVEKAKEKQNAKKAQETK
The assay is described as follows: Inhibition of UCHL5 in human HEK293 cells using HA-Ub-VME as substrate at 0.1 to 10 uM incubated for 1 hr by immunoblotting analysis. The settings on record: dose 0.1-10 µM. Summed up: (§2)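 Near-confluent HEK293 cells treated with compound in medium for 1 h at 37 °C, lysed in Tris/NP-40/CHAPS buffer with benzonase. Lysate (20 µg) reacted with HA-Ahx-Ahx-Ub-VME (0.5 µg) 15 min at room temperature, boiled 5 min at 95 °C in SDS loading buffer with BME, SDS-PAGE and immunoblot.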

The target in assay [4] is Ubiquitin carboxyl-terminal hydrolase isozyme L1 (Homo sapiens) (UniProt P09936). The assay is described as follows: Inhibition of UCHL1 in human HEK293 cells at 130 to 2000 nM in presence of ABP MT16-205 by Competitive pulldown based immunoblotting analysis. The settings on record: dose 130-2000 nM, DDE = dose-dependent effect. Summed up: as §1
Assay [5] shares this target. The assay is described as follows: Binding affinity to UCHL1 in human HEK293 cells at 130 to 500 nM in presence of ABP MT16-205 by LFQ-NanoLC-MS/MS analysis. The note with it: dose 130-500 nM, DDE = dose-dependent effect. Summed up:
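Competition format: HEK293 cells pre-treated 1 h with competitor or DMSO, then exposed to ABP MT16-205. Lysis in PBS/Triton/SDS buffer, AzRB click ligation, NeutrAvidin pulldown, on-bead TCEP/chloroacetamide treatment and overnight tryptic digestion. Label-free LC-MS/MS; two-sample t-test versus control (n=3, permutation FDR 0.01, S0=1).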

Assay [6] has the same target. The assay is described as follows: Binding affinity to UCHL1 in human HEK293 cells at 31 nM by TAMRA labelled pulldown based immunoblotting analysis. The essentials: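 HEK293 cells treated with ABP; lysate (150 µg) CuAAC-ligated to AzTB, precipitated, resuspended. 100 µg incubated with streptavidin magnetic beads 2 h RT, washed with 0.2% SDS/PBS, eluted by boiling 10 min at 95 °C. Eluates run on SDS-PAGE and read by TAMRA in-gel fluorescence or by immunoblot on nitrocellulose with HRP chemiluminescence.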

Assay [7] shares this target. The assay is described as follows: Inhibition of UCHL1 in human HEK293 cells assessed as reduction in UCHL1-Ub level using HA-Ub-VME as substrate at 0.001 to 30 uM incubated for 1 hr by immunoblotting analysis. The settings on record: dose 0.001-30 µM. Summed up: as §2
The target of assay [8] is 4-trimethylaminobutyraldehyde dehydrogenase (Homo sapiens) (UniProt P49189). The assay is described as follows: Binding affinity to ALDH9A1 in human HEK293 cells assessed as fold change at 130 nM incubated for 3 to 6 hrs by LFQ-chemical proteomics analysis. The note with it: time 3-6 hrs. Summed up: (§3)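 HEK293 cells exposed to alkyne ABP or DMSO for 3, 6 or 18 h, washed, lysed in PBS/1% Triton X-100/0.1% SDS. Lysates (400 µg, biological triplicates) CuAAC-ligated to AzRB (100 µM, CuSO4 1 mM, TCEP 1 mM, TBTA 100 µM, 1 h RT). NeutrAvidin enrichment, on-bead TCEP/CAA reduction-alkylation, overnight trypsin digest at 37 °C, LC-MS/MS label-free quantification. Two-sample t-test against DMSO (n=3, permutation FDR 0.01, S0=1).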

Assay [9] has as its target Ubiquitin carboxyl-terminal hydrolase isozyme L1 (Homo sapiens) (UniProt P09936). The assay is described as follows: Binding affinity to UCHL1 in human HEK293 cells assessed as fold change at 30 nM incubated for 3 to 18 hrs by LFQ-chemical proteomics analysis. The note with it: time 3-18 hrs. The essentials: as §3
Assay [10] addresses T2, Aldehyde dehydrogenase, mitochondrial (Homo sapiens) (UniProt P05091).
T2 sequence (whole entry): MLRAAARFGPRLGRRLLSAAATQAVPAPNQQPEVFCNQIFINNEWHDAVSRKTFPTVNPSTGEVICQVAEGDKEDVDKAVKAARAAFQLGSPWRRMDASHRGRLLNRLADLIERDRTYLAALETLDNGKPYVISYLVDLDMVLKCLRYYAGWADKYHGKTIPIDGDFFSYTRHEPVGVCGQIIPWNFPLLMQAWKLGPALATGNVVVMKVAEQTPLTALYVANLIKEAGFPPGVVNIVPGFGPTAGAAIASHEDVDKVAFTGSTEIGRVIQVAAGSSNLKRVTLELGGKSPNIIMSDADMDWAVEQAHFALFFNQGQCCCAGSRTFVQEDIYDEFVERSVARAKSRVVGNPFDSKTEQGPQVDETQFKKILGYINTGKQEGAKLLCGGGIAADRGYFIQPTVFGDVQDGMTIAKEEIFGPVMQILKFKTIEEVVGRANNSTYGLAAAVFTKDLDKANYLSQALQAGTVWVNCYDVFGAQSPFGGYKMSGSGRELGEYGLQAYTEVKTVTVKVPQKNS
The assay is described as follows: Binding affinity to ALDH2 in human HEK293 cells assessed as fold change at 130 nM incubated for 3 to 6 hrs by LFQ-chemical proteomics analysis. The note with it: time 3-6 hrs. The essentials:
as §3

The target of assay [11] is T3, Glutamine amidotransferase-like class 1 domain-containing protein 3, mitochondrial (Homo sapiens) (UniProt P0DPI2).
T3 sequence (whole entry): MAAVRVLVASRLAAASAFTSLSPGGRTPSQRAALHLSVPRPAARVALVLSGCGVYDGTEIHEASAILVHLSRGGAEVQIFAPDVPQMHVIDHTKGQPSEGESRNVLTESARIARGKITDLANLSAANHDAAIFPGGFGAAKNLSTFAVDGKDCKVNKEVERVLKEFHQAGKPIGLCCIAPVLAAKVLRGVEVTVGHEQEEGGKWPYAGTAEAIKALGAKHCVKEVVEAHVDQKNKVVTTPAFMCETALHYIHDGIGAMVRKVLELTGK
The assay is described as follows: Binding affinity to GATD3A in human HEK293 cells assessed as fold change at 30 nM incubated for 3 to 18 hrs by LFQ-chemical proteomics analysis. The settings on record: time 3-18 hrs. Summed up:
as §3

Each structure is given as a SMILES string. Activity calls are given as the source filed them. No cut-off for these calls is given here.

Chain of Ubiquitin carboxyl-terminal hydrolase isozyme L1 (Homo sapiens) (P09936 whole entry, looked up): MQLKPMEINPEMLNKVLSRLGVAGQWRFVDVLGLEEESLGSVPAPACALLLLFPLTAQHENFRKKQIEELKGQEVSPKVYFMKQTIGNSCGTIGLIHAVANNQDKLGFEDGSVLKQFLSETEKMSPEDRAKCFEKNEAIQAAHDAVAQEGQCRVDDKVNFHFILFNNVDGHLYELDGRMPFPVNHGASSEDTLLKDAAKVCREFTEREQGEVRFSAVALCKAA
Chain of 4-trimethylaminobutyraldehyde dehydrogenase (Homo sapiens) (P49189 whole entry): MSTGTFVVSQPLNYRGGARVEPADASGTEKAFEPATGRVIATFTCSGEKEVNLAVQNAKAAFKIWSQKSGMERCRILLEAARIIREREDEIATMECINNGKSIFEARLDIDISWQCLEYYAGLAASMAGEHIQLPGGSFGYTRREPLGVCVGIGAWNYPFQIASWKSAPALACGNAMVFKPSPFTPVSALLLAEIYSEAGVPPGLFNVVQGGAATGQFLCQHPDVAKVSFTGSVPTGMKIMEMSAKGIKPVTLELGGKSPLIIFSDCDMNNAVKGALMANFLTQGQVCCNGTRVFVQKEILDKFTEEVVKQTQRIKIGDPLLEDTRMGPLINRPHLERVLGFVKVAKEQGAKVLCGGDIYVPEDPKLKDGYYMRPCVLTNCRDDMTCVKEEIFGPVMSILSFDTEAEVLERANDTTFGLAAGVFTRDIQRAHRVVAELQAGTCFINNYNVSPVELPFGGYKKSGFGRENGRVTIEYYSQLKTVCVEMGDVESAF

For the compound `N#CN1CC[C@H](C(=O)Nc2ncc(-c3ccccc3)s2)C1`, the inhibition result in assay [1] and in [3] was “Active” each time. Besides, the inhibition entry in [2] and in [4] was “Dde” throughout. The Activity entry in assay [5] is “Dde”.

For the compound `C#Cc1ccc(-c2cnc(NC(=O)[C@H]3CCN(C#N)C3)s2)cc1`, the result in assay [6] was Active. Further, the inhibition entry in assay [7] and in [3] was “Active” throughout. Also, the fold change (FC) in assay [8] is above 64; in assay [9] it was above 16; in [10] it was above 64; in assay [11] it was above 16.

For the origin of these results see ChEMBL document CHEMBL5107948, “Activity-based protein profiling reveals deubiquitinase and aldehyde dehydrogenase targets of a cyanopyrrolidine probe” (RSC Med Chem, 2021).
